Experimental findings from ChEMBL document CHEMBL1140872, “Discovery of a potent and selective inhibitor for human carbonyl reductase 1 from propionate scanning applied to the macrolide zearalenone” (Bioorg Med Chem, 2009) are described below.

Experiment [1] concerns the target T1, Cyclin-G-associated kinase (Homo sapiens) (UniProt O14976).
T1 sequence (whole entry): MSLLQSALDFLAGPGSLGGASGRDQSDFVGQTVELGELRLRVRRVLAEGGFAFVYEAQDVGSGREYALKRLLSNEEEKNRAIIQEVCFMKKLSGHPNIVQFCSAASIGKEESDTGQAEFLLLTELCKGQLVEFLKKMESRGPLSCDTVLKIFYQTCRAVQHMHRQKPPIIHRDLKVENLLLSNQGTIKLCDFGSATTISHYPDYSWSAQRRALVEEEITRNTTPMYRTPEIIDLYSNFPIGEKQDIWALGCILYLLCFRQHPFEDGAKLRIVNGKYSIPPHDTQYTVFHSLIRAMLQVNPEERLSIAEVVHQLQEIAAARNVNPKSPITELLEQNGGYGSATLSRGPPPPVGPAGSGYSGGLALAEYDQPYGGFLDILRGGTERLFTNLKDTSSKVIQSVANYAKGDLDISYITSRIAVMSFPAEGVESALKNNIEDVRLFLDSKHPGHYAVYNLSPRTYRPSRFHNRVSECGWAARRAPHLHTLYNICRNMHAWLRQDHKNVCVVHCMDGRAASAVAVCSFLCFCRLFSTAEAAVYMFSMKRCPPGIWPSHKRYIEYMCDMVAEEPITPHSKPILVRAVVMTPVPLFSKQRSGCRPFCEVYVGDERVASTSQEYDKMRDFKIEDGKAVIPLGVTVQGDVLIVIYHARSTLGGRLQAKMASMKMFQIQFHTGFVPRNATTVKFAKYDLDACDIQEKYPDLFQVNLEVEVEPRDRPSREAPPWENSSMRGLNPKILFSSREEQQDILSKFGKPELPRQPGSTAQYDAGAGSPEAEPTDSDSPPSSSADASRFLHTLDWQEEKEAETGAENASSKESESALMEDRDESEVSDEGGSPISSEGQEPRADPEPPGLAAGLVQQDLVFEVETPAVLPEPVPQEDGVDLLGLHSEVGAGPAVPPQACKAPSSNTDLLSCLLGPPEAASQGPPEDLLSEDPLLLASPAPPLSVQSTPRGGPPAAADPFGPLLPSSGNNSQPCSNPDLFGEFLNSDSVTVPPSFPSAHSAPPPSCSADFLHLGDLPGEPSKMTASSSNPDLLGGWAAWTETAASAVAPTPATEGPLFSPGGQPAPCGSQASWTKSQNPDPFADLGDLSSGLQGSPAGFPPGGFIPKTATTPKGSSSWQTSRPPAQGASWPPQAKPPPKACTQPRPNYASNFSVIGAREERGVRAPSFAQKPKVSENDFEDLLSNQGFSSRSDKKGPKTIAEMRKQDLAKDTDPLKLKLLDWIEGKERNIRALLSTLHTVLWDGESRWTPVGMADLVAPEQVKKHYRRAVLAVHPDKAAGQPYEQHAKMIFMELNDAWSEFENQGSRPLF
Briefly: Binding affinity to human recombinant GAK expressed in Escherichia coli assessed as thermal shift by differential scanning fluorimetry. In outline: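 Thermal-shift (DSF) binding assay with purified recombinant catalytic domains or proteins carrying an N- or C-terminal His6 tag or GST fusion. Purity was >95% by SDS/PAGE and identity was confirmed by MS. Protein was at 2 µM final in 10 mM HEPES pH 7.5 and 150 mM NaCl. Tm shift is reported, with 2 °C as the threshold for binding.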

For experiment [2], the target named is T2, Carbonyl reductase [NADPH] 1 (Homo sapiens) (UniProt P16152).
T2 sequence (whole entry): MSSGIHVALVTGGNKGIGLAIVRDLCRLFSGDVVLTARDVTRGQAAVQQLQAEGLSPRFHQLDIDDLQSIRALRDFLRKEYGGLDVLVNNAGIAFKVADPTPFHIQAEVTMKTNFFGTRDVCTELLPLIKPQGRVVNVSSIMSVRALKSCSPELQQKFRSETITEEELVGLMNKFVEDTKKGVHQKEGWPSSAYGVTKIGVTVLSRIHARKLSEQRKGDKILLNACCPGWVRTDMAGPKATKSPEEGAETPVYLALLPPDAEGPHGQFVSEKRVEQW
The experiment is described as follows: Binding affinity to human recombinant carbonyl reductase 1 expressed in Escherichia coli assessed as NADPH oxidation at 200 uM relative to isatin. In outline: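 Substrate test used 200 nM purified CBR1 and 200 µM NADPH, injected onto compound at 200 µM in 50 mM sodium phosphate pH 6.8 with 1 mM MgCl2. NADPH oxidation was read as the fluorescence decrease at 460 nm (excitation 355 nm). Rate came from linear regression after normalizing to the fluorescence rise on injection. Run in triplicate and expressed as % of the isatin rate.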

Experiment [3] addresses Heat shock protein HSP90 (Homo sapiens) (UniProt P07900+P08238).
For experiment [4], the target named is T3, Carbonyl reductase [NADPH] 1 (Homo sapiens, UniProt P16152).
T3 sequence (P16152 whole entry): T2 sequence (whole entry)
The experiment is described as follows: Binding affinity to human recombinant carbonyl reductase 1 expressed in Escherichia coli assessed as NADPH oxidation using isatin as substrate. In outline: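 Purified recombinant CBR1 (200 nM) and NADPH were added to compound in 50 mM sodium phosphate, pH 6.8, 1 mM MgCl2. NADPH oxidation was followed as the fluorescence decrease at 460 nm (excitation 355 nm). Rates came from linear regression after normalising to the fluorescence rise at injection. Compounds were titrated at two isatin levels, with no-protein background subtracted. Sigmoidal fit gave IC50, then Ki from the isatin concentration.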

As to `COc1cc2c(c(OC)c1)C(=O)O[C@@H](C)CCCC(=O)[C@@H](C)CC/C=C/2`, the Tm in experiment [1] and in experiment [3] was below 2 °C in each case. Also, in experiment [2], the Activity turned out to be 31.3%.
`COc1cc2c(c(OC)c1)C(=O)O[C@@H](C)CCC[C@@H](O)[C@@H](C)CC/C=C/2`: the Tm in experiment [1] and in experiment [3] was below 2 °C throughout.
Regarding `C[C@H]1CCCC(=O)CCC/C=C/c2cc(O)cc(O)c2C(=O)O1`, the values for the Tm in experiment [1] and in experiment [3] were 2.4 °C and 2.3 °C, respectively. Further, in experiment [2], the Activity was determined as 5.7%.
For the compound `COC1=C2C[C@@H](C)C[C@H](OC)[C@H](O)[C@@H](C)/C=C(\C)[C@H](OC(N)=O)[C@@H](OC)/C=C\C=C(/C)C(=O)NC(=CC1=O)C2=O`, the Tm in experiment [1] is below 2 °C.
As to `C[C@H]1CCCC(=O)[C@@H](C)CC/C=C/c2cc(O)cc(O)c2C(=O)O1`, the Tm was 2.9 °C in experiment [1] and below 2 °C in experiment [3]. Also, in experiment [4], the IC50 was 210 nM. For the same compound, the Ki in experiment [4] was 40 nM.
For the compound `COc1cc(O)c2c(c1)/C=C/CC[C@H](C)C(=O)CCC[C@H](C)OC2=O`, the Tm in experiment [1] and in experiment [3] was below 2 °C throughout. Moreover, in experiment [2], the Activity came out at 1.5%.
With `C[C@@H]1C[C@H]2O[C@@H]2/C=C\C=C\C(=O)Cc2c(Cl)c(O)cc(O)c2C(=O)O1` [RADICICOL], the Tm in experiment [1] was below 2 °C. In experiment [4], the IC50 came out at 3270 nM and the Ki was 520 nM.
